Measured values from ChEMBL document CHEMBL1134792, “Antimitotic antitumor agents: synthesis, structure-activity relationships, and biological characterization of N-aryl-N'-(2-chloroethyl)ureas as new selective alkylating agents” (J Med Chem, 2001).

Columns and labels:
CHO = assay: Dose required to inhibit cell growth was determined against CHO cell line; assay type: functional, cell-based; details: Cricetulus griseus
Procedure, shortened: (§1)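 Alamar Blue growth assay. (1–5) × 10^3 cells per well preincubated 24 h, then exposed to increasing drug concentrations for 72 h at 37 °C. Medium replaced with PBS containing 20% Alamar Blue, fluorescence read at 485/590 nm. IC50 is the dose inhibiting growth by 50%.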

HT-29 = assay: Dose required to inhibit cell growth was determined against HT-29 cell line of human adenocarcinoma; assay type: functional, cell-based; procedure, shortened: as §1
K562 = assay: Dose required to inhibit cell growth was determined against K562 cell line of chronic myelogenous leukemia; assay type: functional, cell-based; details: Homo sapiens; procedure, shortened: as §1
L1210 = assay: Dose required to inhibit cell growth was determined against L1210 cell line of murine lymphocytotic leukemia; assay type: functional, cell-based; details: Mus musculus; procedure, shortened: as §1
MDA-MB-231 [1] = assay: Beta tubulin alkylation activity in MDA-MB-231 cells; assay type: functional, Homo sapiens; design: concentration or dose not given beside the values
Procedure, shortened: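 MDA-MB-231 cells (~5 × 10^6), exponentially growing, exposed to 30 μM compound for 24 h at 37 °C. Lysed in Laemmli buffer, run on 10% SDS-PAGE, immunoblotted with anti-β-tubulin (TUB 2.1, 1:500) and peroxidase anti-mouse secondary, ECL detection. Normal and alkylated band densities integrated to give % alkylated β-tubulin. Representative of three experiments.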

MDA-MB-231 [2] = assay: Dose required to inhibit cell growth was determined against MDA-MB-231 cell line of human non-hormone dependent breast carcinoma; assay type: functional, cell-based; procedure, shortened: as §1
MDA-MB-231 [3] = assay: DNA damages caused in MDA-MB-231 cells after 2 hr exposure to a concentration of 400 uM; assay type: functional
Procedure, shortened: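 Growing MDA-MB-231 cells held 2 h at 37 °C in medium with or without 400 μM compound. Cells washed in cold PBS and lysed in Tris/SDS/EDTA/deferoxamine/proteinase K buffer. DNA isolated by salting out, then 3'-end labeled by T4 DNA polymerase nucleotide exchange. Incorporated radioactivity measured by dot filtration, expressed as dCps exchanged/ng DNA. Means ± SD, ≥3 determinations.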

LoVo = assay: Dose to inhibit cell growth determined against LoVo cell line of human adenocarcinoma; assay type: functional, cell-based; procedure, shortened: as §1
P388 = assay: Dose required to inhibit cell growth was determined against P388D1 cell line of murine lymphocytotic leukemia; assay type: functional, cell-based; details: Mus musculus; procedure, shortened: as §1
[4] = Alkylating activity by using 4-(4-nitrobenzyl)-pyridine(NBP) colorimetric assay
Procedure, shortened: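 NBP colorimetric assay. Drug at 400 nmol/mL in ethanol was mixed with 10% NBP in ethanol and 50 mM sodium acetate pH 4.3, then heated at 80 °C for 60, 90, 120 or 150 min. Samples were chilled and basified with KOH/ethanol, and A570 was read against a drug-free blank. The alkylation rate (A570/min) is the slope of a linear regression of absorbance vs time. Mean ± SD of ≥3 independent experiments.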

SMILES: O=C(NCCCl)Nc1ccc2c(c1)CCC2
- IC50 (CHO): 10 µM
- IC50 (HT-29): 10 µM
- IC50 (K562): 5.5 µM
- IC50 (L1210): 5 µM
- Activity (MDA-MB-231 [1]): 43%
- IC50 (MDA-MB-231 [2]): 10 µM
- DNA damage (MDA-MB-231 [3]): 2.37 10e7 exchanged dCps (ng of DNA)
- IC50 (LoVo): 5.1 µM
- IC50 (P388): 7.3 µM
- Activity [4]: 3.5 A570 min-1
